Where “and” joins values, the source holds several entries; their conditions need not be identical. Equal values may be shown once.
Tested on: U2OS
Test: Multiplex assay against U2OS
Assay type: toxicity, cell-based
Details: human
In short: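 Live cells carried four stains from seeding: Hoechst33342, BioTracker Green Microtubule Cytoskeleton Dye, MitoTracker Red and Annexin V Alexa Fluor 680. They were imaged on a CQ1 microscope at 37°C and 5% CO2 after compound addition. Using CellPathfinder machine-learning gating, cells were split into Hoechst high-intensity objects or normal cells, normal cells into healthy, pyknosed or fragmented nuclei, and pyknosed cells into mitotic or apoptotic; tubulin, mitochondrial-mass and membrane-permeability phenotypes are per cents of healthy-nucleus cells.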

[1] = 12 h, 1 µM, compound concentration 1 uM
[2] = 12 h, 10 µM, compound concentration 10 uM
[3] = 24 h, 1 µM, compound concentration 1 uM
[4] = 24 h, 10 µM, compound concentration 10 uM
[5] = 48 h, 1 µM, compound concentration 1 uM
[6] = 48 h, 10 µM, compound concentration 10 uM

CC(C)C[C@H](NC(=O)c1cc2ccccc2s1)C(=O)N1CCN(C(=O)[C@H](CO)NS(=O)(=O)c2ccc(Cl)cc2Cl)CC1
Population Apoptotic (%) [1]: 71.76% and 81.82%
Population Fragmented Nuclei (%) [1]: 5.1% and 6.74%
Population Healthy Nuclei (%) [1]: 61.48% and 56.18%
Population Hoechst High Intensity Objects (%) [1]: 0%
Population Membrane Permeable-Phenotype (%) [1]: 5.39% and 4%
Population Mitotic Cells (%) [1]: 28.24% and 18.18%
Population Normal (%) [1]: 100%
Population Pyknosed Nuclei (%) [1]: 33.42% and 37.08%
Population Tubulin-Different-Phenotype (%) [1]: 4.56% and 4%
Population Apoptotic (%) [2]: 55.1% and 50.79%
Population Fragmented Nuclei (%) [2]: 2% and 2.9%
Population Healthy Nuclei (%) [2]: 65.33% and 51.45%
Population Hoechst High Intensity Objects (%) [2]: 0%
Population Membrane Permeable-Phenotype (%) [2]: 69.39% and 39.44%
Population Mitochondria Different-Phenotype (%) [2]: 30.61% and 87.32%
Population Mitotic Cells (%) [2]: 44.9% and 49.21%
Population Normal (%) [2]: 100%
Population Pyknosed Nuclei (%) [2]: 32.67% and 45.65%
Population Tubulin-Different-Phenotype (%) [2]: 98.47% and 95.77%
Total Cell Count [2]: 300 and 138
Population Apoptotic (%) [3]: 71.76% and 90.91%
Population Fragmented Nuclei (%) [3]: 4.78% and 1.14%
Population Healthy Nuclei (%) [3]: 65.38% and 61.36%
Population Hoechst High Intensity Objects (%) [3]: 0%
Population Membrane Permeable-Phenotype (%) [3]: 4.18% and 5.56%
Population Normal (%) [3]: 100%
Population Pyknosed Nuclei (%) [3]: 29.84% and 37.5%
Population Tubulin-Different-Phenotype (%) [3]: 4.88% and 3.7%
Population Apoptotic (%) [4]: 65.59% and 62.96%
Population Fragmented Nuclei (%) [4]: 2.48% and 4.41%
Population Healthy Nuclei (%) [4]: 64.54% and 55.88%
Population Hoechst High Intensity Objects (%) [4]: 0%
Population Membrane Permeable-Phenotype (%) [4]: 34.07% and 32.89%
Population Mitochondria Different-Phenotype (%) [4]: 52.75% and 88.16%
Population Mitotic Cells (%) [4]: 34.41% and 37.04%
Population Normal (%) [4]: 100%
Population Pyknosed Nuclei (%) [4]: 32.98% and 39.71%
Population Tubulin-Different-Phenotype (%) [4]: 95.6% and 81.58%
Total Cell Count [4]: 282 and 136
Population Apoptotic (%) [5]: 77.39% and 79.17%
Population Fragmented Nuclei (%) [5]: 3.97% and 6.03%
Population Healthy Nuclei (%) [5]: 79.75% and 73.28%
Population Hoechst High Intensity Objects (%) [5]: 0%
Population Membrane Permeable-Phenotype (%) [5]: 5.15% and 10.59%
Population Mitotic Cells (%) [5]: 22.61% and 20.83%
Population Normal (%) [5]: 100%
Population Pyknosed Nuclei (%) [5]: 16.29% and 20.69%
Population Tubulin-Different-Phenotype (%) [5]: 5.51% and 4.71%
Population Apoptotic (%) [6]: 78.7% and 70%
Population Fragmented Nuclei (%) [6]: 3.93% and 4.11%
Population Healthy Nuclei (%) [6]: 63.44% and 54.79%
Population Hoechst High Intensity Objects (%) [6]: 0%
Population Membrane Permeable-Phenotype (%) [6]: 29.05% and 32.5%
Population Mitochondria Different-Phenotype (%) [6]: 43.33% and 62.5%
Population Mitotic Cells (%) [6]: 21.3% and 30%
Population Normal (%) [6]: 100%
Population Pyknosed Nuclei (%) [6]: 32.63% and 41.1%
Population Tubulin-Different-Phenotype (%) [6]: 92.38% and 80%
Total Cell Count [6]: 331 and 146

CNc1nc(NCc2ncccn2)c2c(-c3ccc4ncccc4c3)c[nH]c2n1
Population Apoptotic (%) [1]: 34.88% and 46.15%
Population Fragmented Nuclei (%) [1]: 1.68% and 0.68%
Population Healthy Nuclei (%) [1]: 88.01% and 90.48%
Population Hoechst High Intensity Objects (%) [1]: 0%
Population Membrane Permeable-Phenotype (%) [1]: 1.36% and 3.01%
Population Mitochondria Different-Phenotype (%) [1]: 0% and 4.51%
Population Mitotic Cells (%) [1]: 65.12% and 53.85%
Population Normal (%) [1]: 100%
Population Pyknosed Nuclei (%) [1]: 10.31% and 8.84%
Population Tubulin-Different-Phenotype (%) [1]: 0.82% and 0.75%
Total Cell Count [1]: 417 and 147
Population Apoptotic (%) [2]: 30.95% and 40%
Population Fragmented Nuclei (%) [2]: 0.88% and 3.14%
Population Healthy Nuclei (%) [2]: 86.76% and 84.28%
Population Hoechst High Intensity Objects (%) [2]: 0%
Population Membrane Permeable-Phenotype (%) [2]: 6.44% and 8.21%
Population Mitotic Cells (%) [2]: 69.05% and 60%
Population Normal (%) [2]: 100%
Population Pyknosed Nuclei (%) [2]: 12.35% and 12.58%
Population Tubulin-Different-Phenotype (%) [2]: 6.78% and 4.48%
Total Cell Count [2]: 340 and 159
Population Apoptotic (%) [3]: 48.89% and 42.86%
Population Fragmented Nuclei (%) [3]: 2.09% and 2.01%
Population Healthy Nuclei (%) [3]: 90.09% and 83.92%
Population Hoechst High Intensity Objects (%) [3]: 0%
Population Membrane Permeable-Phenotype (%) [3]: 0.58% and 1.2%
Population Mitochondria Different-Phenotype (%) [3]: 0.19% and 6.59%
Population Mitotic Cells (%) [3]: 51.11% and 57.14%
Population Normal (%) [3]: 100%
Population Pyknosed Nuclei (%) [3]: 7.83% and 14.07%
Population Tubulin-Different-Phenotype (%) [3]: 0.58% and 0.6%
Total Cell Count [3]: 575 and 199
Population Apoptotic (%) [4]: 29.41% and 43.75%
Population Fragmented Nuclei (%) [4]: 2.37% and 4.04%
Population Healthy Nuclei (%) [4]: 89.57% and 87.88%
Population Hoechst High Intensity Objects (%) [4]: 0%
Population Membrane Permeable-Phenotype (%) [4]: 1.59% and 2.3%
Population Mitotic Cells (%) [4]: 70.59% and 56.25%
Population Normal (%) [4]: 100%
Population Pyknosed Nuclei (%) [4]: 8.06% and 8.08%
Population Tubulin-Different-Phenotype (%) [4]: 2.12% and 1.15%
Total Cell Count [4]: 422 and 198
Population Apoptotic (%) [5]: 45% and 54.29%
Population Fragmented Nuclei (%) [5]: 3.04% and 1.19%
Population Healthy Nuclei (%) [5]: 87.45% and 88.36%
Population Hoechst High Intensity Objects (%) [5]: 0%
Population Membrane Permeable-Phenotype (%) [5]: 1.2% and 1.35%
Population Mitochondria Different-Phenotype (%) [5]: 0.11% and 4.39%
Population Mitotic Cells (%) [5]: 55% and 45.71%
Population Normal (%) [5]: 100%
Population Pyknosed Nuclei (%) [5]: 9.51% and 10.45%
Population Tubulin-Different-Phenotype (%) [5]: 1.41% and 0.68%
Population Apoptotic (%) [6]: 55.56% and 56%
Population Fragmented Nuclei (%) [6]: 1.27% and 3.63%
Population Healthy Nuclei (%) [6]: 89.84% and 88.12%
Population Hoechst High Intensity Objects (%) [6]: 0%
Population Membrane Permeable-Phenotype (%) [6]: 0.94% and 1.87%
Population Mitochondria Different-Phenotype (%) [6]: 0.78% and 7.87%
Population Mitotic Cells (%) [6]: 44.44% and 44%
Population Normal (%) [6]: 100%
Population Pyknosed Nuclei (%) [6]: 8.89% and 8.25%
Population Tubulin-Different-Phenotype (%) [6]: 1.88% and 1.5%
Total Cell Count [6]: 709 and 303

Source: ChEMBL document CHEMBL5724801, “EUbOPEN Chemogenomics Library - Multiplex” (2024)
